A selection: hits, their analogues and other compounds. The true share with any hit is near 1.3%.
TPT1 inhibitor: Candida albicans TPT1 enzyme inhibitors, primary screen, biochemical, fluorescence polarization | tRNA 2'-phosphotransferase TPT1 (Candida albicans SC5314) | recombinant caTPT1, FP RNA substrate dephosphorylation | inhibition, % at 5 µM | 300,000 tested, 0.81% active | AID 1962, 2009;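 active means inhibition above the mean of all tested compounds plus 3 SD, set per screening campaign, cut at about 24% in these data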;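 further: plate controls were DMSO alone for no effect and ferristatin control at 100 nM for full effect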
Rpn11 block: Rpn11 (PSMD14) deubiquitinase inhibitors, primary screen, biochemical, fluorescence polarization, uHTS. 360,000 tested, 0.59% active. 26S proteasome non-ATPase regulatory subunit 14 (Homo sapiens), O00487. human 26S proteasome, Ub4-pepOG fluorescence polarization; 20S core pre-blocked with epoxomicin. inhibition, % at 20 µM;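 active means inhibition at 20 µM, scaled to each plate's controls, above about 33%, limit read from the data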
Target sequence (O00487 whole entry, looked up): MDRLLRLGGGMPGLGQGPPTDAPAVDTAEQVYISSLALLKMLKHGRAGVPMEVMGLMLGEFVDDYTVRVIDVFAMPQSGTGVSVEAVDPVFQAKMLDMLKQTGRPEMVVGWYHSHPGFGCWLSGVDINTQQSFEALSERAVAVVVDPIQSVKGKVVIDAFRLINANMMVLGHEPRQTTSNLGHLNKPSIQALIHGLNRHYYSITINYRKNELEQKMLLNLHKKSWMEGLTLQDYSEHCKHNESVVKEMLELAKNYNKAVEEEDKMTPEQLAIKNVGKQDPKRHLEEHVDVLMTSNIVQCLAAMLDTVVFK
XiGFP reactiv: activators of inactive X chromosome reactivation, primary screen, imaging, XiGFP fibroblasts, GFP high-content imaging, set 2; XiGFP mouse fibroblasts, % GFP-positive cells imaging, 3 d; cells co-treated with 5-aza-dC sensitizer; scaled so ellipticine positive control = 100%; activation, % at 7.58 µM; 360,000 tested, 0.055% active; AID 743238, 2013;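 active means mean normalized replicate activation at least 10% and every replicate at or above 10%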;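 further: 0% = median of on-plate neutral control wells and 100% = ellipticine 6 µM median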
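Material: SV40-immortalized XiGFP fibroblast cells, line 68-5-11 | Buffer or medium: DMEM containing 5-aza-dC | Dosing: One concentration, pinned | Times: 3 d treatment, 15 min room-temperature fixation | Controls: Ellipticine 6 µM positive control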
CSN deneddyl inh: inhibitors of CSN-mediated cullin deneddylation, primary screen, biochemical, fluorescence polarization, uHTS | 360,000 tested, 0.38% active | Purified CSN, SCF-Nedd8-OG deneddylation | COP9 signalosome complex subunit 5 (Homo sapiens), Q92905 | inhibition, % at 12.5 µM;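 active means pattern-corrected inhibition above about 35%, with an unprinted fluorescence ratio check between 0.5 and 1.5, limit read from the data, passing the limit was not always enough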;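 further: 0% = enzyme with substrate and 100% = substrate without enzyme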
Target sequence (Q92905 whole entry, looked up, one chain of several): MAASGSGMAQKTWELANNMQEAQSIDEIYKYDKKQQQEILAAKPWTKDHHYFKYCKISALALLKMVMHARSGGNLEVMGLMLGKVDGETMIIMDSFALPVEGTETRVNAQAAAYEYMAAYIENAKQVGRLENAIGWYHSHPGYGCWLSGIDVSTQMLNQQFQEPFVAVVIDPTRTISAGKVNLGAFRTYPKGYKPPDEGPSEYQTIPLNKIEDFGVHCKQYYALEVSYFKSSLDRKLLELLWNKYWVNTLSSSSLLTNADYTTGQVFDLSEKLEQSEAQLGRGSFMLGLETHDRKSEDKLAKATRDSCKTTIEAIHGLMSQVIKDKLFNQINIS
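Detection – fluorescence polarization · System – HEK293T-derived human Csn5 enzyme · Controls – substrate-only high control, full reaction low control · Timing – 90 min, room temperature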
aDG glyco act: activators of alpha-DG glycosylation, primary screen, uHTS, Pro5-aDG cells, AlphaScreen; 360,000 tested, 0.22% active; activation, % at 10 µM; alpha-DG glycosylation AlphaScreen (IIH6); 0% Pro5, 100% B10-LARGE cell signal;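 active means activation of at least 8% versus controls, or a plate z-score of at least 8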;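 further: Pro5 are CHO cells carrying HIG-tagged alpha-DG that lacks glycosylation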
HNF4A DNA FP: change in binding of human HNF4A to DNA, primary screen, biochemical, fluorescence polarization, FITC-DNA; Hepatocyte nuclear factor 4-alpha (Homo sapiens), P41235; 360,000 tested, 0.3% active; activity change, % at 10 µM; 1 h; in the data active means activity change above about 30%, passing the limit was not always enough
Rpn11 confirm: Rpn11 (PSMD14) deubiquitinase inhibitors, confirmation, biochemical, fluorescence polarization, single concentration; shares compounds with Rpn11 block; purified human 26S proteasome, Ub4-pepOG fluorescence polarization; proteasome pretreated with epoxomicin; inhibition, % at 20 µM; 1,900 tested, 29% active
MMP-2 counter: MMP-2 enzyme inhibition, confirmation, counter-screen for RPN11 inhibitor project, biochemical, fluorescence, single concentration | inhibition, % at 20 µM | recombinant MMP-2, FRET peptide cleavage fluorescence | 1,900 tested, 4% active | shares compounds with Rpn11 block;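 further: human MMP-2 activated beforehand with APMA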
Thrombin inh: bovine thrombin protease inhibition, confirmation, counter-screen for Rpn11 inhibitor project, biochemical, fluorescence polarization, single concentration; shares compounds with Rpn11 block; bovine thrombin cleavage of Ub4-pepOG; inhibition, % at 20 µM; 1,900 tested, 13% active;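 active means mean inhibition at least 40% at 20 µM, or signal 3 deviations below plate average, so some actives read negative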;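 further: plate controls were thrombin with DMSO for no effect and buffer wells lacking thrombin for full effect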
An asterisk follows results filed as active; / = no result shown. Unless noted, no stated cut-off is given here; in the data, active means inhibition above about 40%; inactive means the rest.

SMILES	TPT1 inhibitor	Rpn11 block	XiGFP reactiv	CSN deneddyl inh	aDG glyco act	HNF4A DNA FP	Rpn11 confirm	MMP-2 counter	Thrombin inh
CCOC(=O)C1=C(C)Nc2sc(C(=O)c3ccc(F)cc3)c(N)c2C1c1ccc(C(=O)OC)cc1 (stereo unspecified)	4.7	38.1*	0.1	6.2	0.8	2.7	11.1	31.8	-11.5
CCOC(=O)c1nnn2c1nc(Nc1cccc(C(F)(F)F)c1)c1ccccc12	-2.3	63.9*	0.9	2.5	0.3	-3.4	6.5	-8.3	0.5
O=C1N=C(N2CCOCC2)S/C1=C/c1ccc(-c2ccccc2Cl)o1	1.6	1.0	/	2.8	-0.4	-41.5	/	/	/
COc1ccc(CCNc2ccc(C(CC(N)=O)NC(=O)Cc3cccc4ccccc34)cc2[N+](=O)[O-])cc1 (stereo unspecified)	14.6	42.1*	0.0	11.7	-0.4	33.2	52.1*	-21.1	30.2
COc1cccc(/C=N/NC(=O)CSc2cccc3cccnc23)c1	2.9	38.2*	0.4	112.2	0.0	-2.7	-15.6	1.8	-16.6
O=c1[nH]c(/C=C/c2ccccc2Cl)nc2ccccc12	-2.5	75.0*	-0.1	27.7	0.1	79.5*	25.0	7.5	-18.3
Clc1ccc(CN2CCC(c3nc4ccc(Cl)cc4[nH]3)CC2)cc1	5.1	54.6*	/	3.6	3.7	14.2	6.6	-4.6	7.6
Cc1ccn2c(NC3CCCCC3)c(-c3cccc(-c4cccc(Cl)c4)c3)nc2c1	0.6	43.6*	0.1	2.3	5.2	11.5	11.3	-40.0	-3.8
CC(=O)N(C)C[C@H]1Oc2ncccc2C(=O)N(C)C[C@@H]1C	/	/	0.2	/	/	/	/	/	/
CCC(=O)N1CC[C@H]2[C@H](CO)Nc3ccc(C#Cc4cccc(OC)c4)cc3[C@H]21	/	/	0.0	/	/	/	/	/	/
COc1cc(-c2nc3cc(C)ccn3c2NC2CCCCC2)ccc1-c1ccc(C(C)=O)cc1	6.0	41.7*	0.0	9.9	3.8	14.3	12.6	4.3	-11.2
C[C@@H]1CN([C@H](C)CO)C(=O)Cc2cc(NC(=O)Cn3cnnn3)ccc2O[C@H]1CN(C)Cc1ccc2c(c1)OCO2	/	/	-1.1	/	/	/	/	/	/
COc1cc(C=C2CCCC(=Cc3ccc(OCC4CO4)c(OC)c3)C2=O)ccc1OCC1CO1 (stereo unspecified)	/	50.7*	0.6	14.4	-0.5	5.6	5.1	-12.1	-14.7
CCOC(=O)CSc1cccc2cccnc12	-2.0	62.7*	/	6.7	-0.2	-2.5	12.3	-32.5	-10.3
Cn1cnnc1SCC(=O)Nc1sc2c(c1C(N)=O)CCC2	23.8	40.9*	/	49.7*	-0.2	-18.9	39.6	23.8	12.3
CC[C@]12c3[nH]c4cc(-c5ccco5)ccc4c3CCN1C(=O)[C@@H](CC(=O)NCC13CC4CC(CC(C4)C1)C3)C[C@@H]2C(=O)N1CCN(C(=O)C2CC2)CC1	/	26.5	0.1	7.2	0.3	2.4	/	/	/
O=C(Cn1c2ccccc2c(=O)c2ccccc21)N/N=C/c1cc([N+](=O)[O-])ccc1N1CCCCC1	2.5	58.8*	-0.1	3.1	-0.2	12.7	18.0	-9.8	16.7
O=C1NC(=S)SC1=Cc1ccccc1Br	/	7.0	0.0	4.6	0.0	-0.3	/	/	/
COc1ccc(CN2C(=O)c3cccnc3C2Nc2ccc(C)cc2)cc1 (stereo unspecified)	3.7	47.3*	/	-1.8	0.9	4.6	-8.5	-14.5	-15.2
CC(C)[C@@H](C)NC(=O)N(C)C[C@H]1OCc2ccccc2-c2c(n(C)c3ccccc23)C(=O)N([C@@H](C)CO)C[C@@H]1C	/	/	0.1	/	/	/	/	/	/
O=C(NCCN1C(=O)S/C(=C\c2ccc(F)cc2)C1=O)C1CCN(S(=O)(=O)c2cccs2)CC1	-5.2	3.4	0.2	-1.6	0.7	1.0	/	/	/
Cc1cc(/C=C(/C#N)c2nc3ccccc3[nH]2)c(C)n1-c1cc(C(=O)O)cc(C(=O)O)c1	/	20.5	0.0	20.6	-0.8	-33.0	/	/	/
O=C(CCCN1C(=O)/C(=C\c2cccs2)SC1=S)NNC(=O)c1ccncc1	-3.1	34.9	0.1	1.5	0.1	6.8	/	/	/
Cc1cccc(OCCCC(=O)N2CCCCCC2)c1C	/	47.4*	0.2	3.7	0.2	5.7	-15.8	-1.3	-17.6
CSc1ccc(S(=O)(=O)N2CCC(C(=O)Nc3ccccc3C(F)(F)F)CC2)cc1	-0.4	35.0*	0.1	-0.1	0.0	-47.0	4.3	-13.3	1.5
C/C=C/c1ccc([C@H]2[C@H]3CN(C(=O)Nc4ccc(OC)cc4)CC(=O)N3[C@H]2CO)cc1	/	/	0.0	/	/	/	/	/	/
O=C(Nc1cc(F)ccc1F)N1C[C@H]2[C@@H](c3ccccc31)[C@H](CO)N2CC1CCCC1	/	/	0.2	/	/	/	/	/	/
COc1ccccc1Cc1c(-c2ccc(Cl)cc2)nc2ccc(Br)cn12	/	41.2*	0.1	14.8	0.4	34.1	40.5*	-0.5	50.8*
C[C@H]1CN([C@@H](C)CO)C(=O)c2cccc(NS(C)(=O)=O)c2O[C@@H]1CN(C)Cc1ccc2c(c1)OCO2	/	/	0.1	/	/	/	/	/	/
C[C@@H]1CN([C@@H](C)CO)C(=O)c2cc(NC(=O)CCN3CCOCC3)ccc2O[C@H]1CN(C)S(C)(=O)=O	/	/	0.0	/	/	/	/	/	/

Bioassay records as filed in PubChem.
